SMILES strings stand for the structures. pIC50, pKd: −log10 of the molar value. In brackets after ≈: the same amount, converted by molar mass. Bounds are passed on as bounds.

As usually defined, the pKd is −log10 of the Kd, conventionally taken in molar units. Lower therefore signals a high Kd. As usually defined, the pIC50 is the IC50 on a negative log10 scale, so that one unit is a factor of ten. The solubility is how much of the substance goes into solution per volume. A lower solubility goes with little dissolved substance. By IC50 is commonly meant the concentration at which inhibition is half-maximal. Low readings indicate higher potency, high ones lower potency.

In series [1] the test system is Haemophilus influenzae. Kind of series: Antibacterial activity against AcrB deficient Haemophilus influenzae H128 after 18 to 24 hrs by broth microdilution method. It counts as functional. For orientation: Broth dilution looks for growth in wells or tubes with falling amounts of substance.
In series [2] the test system is Pseudomonas aeruginosa. The series can be described thus: Antibacterial activity against Pseudomonas aeruginosa PAO322 after 18 to 24 hrs by broth microdilution method. It is filed as functional.
The test system of the next series is Streptococcus pneumoniae. Kind of series: Antibacterial activity against Streptococcus pneumoniae 1629 after 18 to 24 hrs by broth microdilution method. It counts as functional.
Series [3] concerns Haemophilus influenzae. The series can be described thus: Antibacterial activity against Haemophilus influenzae H128 after 18 to 24 hrs by broth microdilution method. It counts as functional.
Series [4] relates to Klebsiella pneumoniae. Kind of series: Antibacterial activity against Klebsiella pneumoniae 1161486 after 18 to 24 hrs by broth microdilution method. It counts as functional.
Series [5] relates to Staphylococcus aureus. The series can be described thus: Antibacterial activity against Staphylococcus aureus Oxford after 18 to 24 hrs by broth microdilution method. It is filed as functional.
Series [6] has as its system Pseudomonas aeruginosa. Kind of series: Antibacterial activity against Pseudomonas aeruginosa PAO(MV) after 18 to 24 hrs by broth microdilution method. It is filed as functional.
Series [7] deals with Escherichia coli. Kind of series: Antibacterial activity against Escherichia coli 7623 after 18 to 24 hrs by broth microdilution method. It counts as functional.
The subject of series [8] is Acinetobacter baumannii. The series can be described thus: Antibacterial activity against Acinetobacter baumannii BM4454 after 18 to 24 hrs by broth microdilution method. It counts as functional.
Another series has as its system Streptococcus pyogenes. Kind of series: Antibacterial activity against Streptococcus pyogenes 1307006P after 18 to 24 hrs by broth microdilution method. It counts as functional.
The subject of series [9] is Escherichia coli. Kind of series: Antibacterial activity against TolC deficient Escherichia coli 7623 after 18 to 24 hrs by broth microdilution method. It counts as functional.
The test system of series [10] is Klebsiella pneumoniae. The series can be described thus: Antibacterial activity against TolC deficient Klebsiella pneumoniae 1161486a after 18 to 24 hrs by broth microdilution method. It is filed as functional.
In series [11] the target is T1, DNA ligase (Staphylococcus aureus, UniProt Q9AIU7). Kind of series: Binding affinity to C-terminal 6xHis-tagged Staphylococcus aureus DNA ligase (1 to 312) expressed in Escherichia coli BL21 (DE3) by ITC assay. In general terms: In ITC the heat of successive injections is recorded.
Series [12] concerns the target T1, DNA ligase. The series can be described thus: Inhibition of C-terminal 6xHis-tagged full length recombinant Staphylococcus aureus DNA ligase (1 to 312) expressed in Escherichia coli BL21 (DE3) using oligonucleotide as substrate after 10 mins by TR-FRET assay. (In general: In TR-FRET formats the signal depends on donor and acceptor labels being close together.)

Series [13] can be described thus: Solubility of the compound. It is filed as physicochemical.
A further series has as its system L5178Y. Kind of series: Cytotoxicity against TK +/- expressing mouse L5178Y cells. It counts as cell-based. The procedure, abridged:
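Mouse lymphoma cell line (described as lung lymphoma) used for general cytotoxicity, tested up to a highest concentration of 100 μM.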

Series [14] concerns Escherichia coli. Kind of series: Antibacterial activity against TolC deficient Escherichia coli TOP10 by broth microdilution method. It is filed as functional.
Series [15] relates to Acinetobacter baumannii. The series can be described thus: Antibacterial activity against Acinetobacter baumannii BM4652 expressing efflux transporter mutant after 18 to 24 hrs by broth microdilution method.
Series [16] has as its system Escherichia coli. Kind of series: Antibacterial activity against TolC deficient Escherichia coli TOP10 expressing LigA G180E mutant by broth microdilution method. It counts as functional.
Series [17] concerns Staphylococcus aureus. Kind of series: Antibacterial activity against Staphylococcus aureus RN4220 expressing pYH4-YerG/LigA by broth microdilution method in absence of anhydrotetracycline. It counts as functional.
Series [18] relates to Escherichia coli. The series can be described thus: Antibacterial activity against TolC deficient Escherichia coli TOP10 expressing LigA R150S mutant by broth microdilution method. It counts as functional.
Series [19] deals with Staphylococcus aureus. The series can be described thus: Antibacterial activity against Staphylococcus aureus RN4220 expressing pYH4 by broth microdilution method in presence of anhydrotetracycline. It is filed as functional.
Series [20] has as its system Staphylococcus aureus. Kind of series: Antibacterial activity against Staphylococcus aureus RN4220 expressing pYH4 by broth microdilution method in absence of anhydrotetracycline. It counts as functional.
Series [21] deals with Staphylococcus aureus. Kind of series: Antibacterial activity against Staphylococcus aureus RN4220 expressing pYH4-YerG/LigA by broth microdilution method in presence of anhydrotetracycline. It is filed as functional.
Series [22] relates to Escherichia coli. The series can be described thus: Antibacterial activity against TolC deficient Escherichia coli TOP10 expressing LigA R518H mutant by broth microdilution method. It counts as functional.
Series [23] is described as follows: Inhibition of Escherichia coli LigA.

T1 sequence (Q9AIU7 whole entry): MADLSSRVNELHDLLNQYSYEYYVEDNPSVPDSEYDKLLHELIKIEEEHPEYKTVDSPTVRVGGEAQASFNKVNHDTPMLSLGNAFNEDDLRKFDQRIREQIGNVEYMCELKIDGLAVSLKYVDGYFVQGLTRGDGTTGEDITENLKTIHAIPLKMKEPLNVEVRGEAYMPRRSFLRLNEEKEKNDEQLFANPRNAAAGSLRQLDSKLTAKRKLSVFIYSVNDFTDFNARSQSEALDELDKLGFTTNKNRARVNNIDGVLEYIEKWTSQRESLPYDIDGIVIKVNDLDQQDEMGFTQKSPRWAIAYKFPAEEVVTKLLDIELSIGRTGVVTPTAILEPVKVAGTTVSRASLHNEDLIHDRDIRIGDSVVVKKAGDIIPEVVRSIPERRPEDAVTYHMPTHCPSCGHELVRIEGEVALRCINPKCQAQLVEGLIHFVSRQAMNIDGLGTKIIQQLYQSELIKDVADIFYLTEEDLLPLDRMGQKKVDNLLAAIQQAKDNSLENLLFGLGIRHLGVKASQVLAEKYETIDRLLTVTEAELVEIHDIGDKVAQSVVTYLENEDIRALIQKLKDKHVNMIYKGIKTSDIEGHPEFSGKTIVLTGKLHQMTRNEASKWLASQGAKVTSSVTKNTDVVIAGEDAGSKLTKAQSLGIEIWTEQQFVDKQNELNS

Take `Nc1nc(OCC2CCC2)nc2c1ncn2[C@@H]1O[C@H](CF)[C@@H](O)[C@H]1O`: the MIC in the series with Haemophilus influenzae [1] is 2 µg/mL (≈ 5.66 µM); against Pseudomonas aeruginosa [2], 64 µg/mL (≈ 181 µM); against Streptococcus pneumoniae, 2 µg/mL (≈ 5.66 µM); in the series on Haemophilus influenzae [3] it was 16 µg/mL (≈ 45.3 µM); with Klebsiella pneumoniae [4], over 128 µg/mL; against Staphylococcus aureus [5], 8 µg/mL (≈ 22.6 µM). Moreover, the MIC in the series on Pseudomonas aeruginosa [6] is over 128 µg/mL; against Escherichia coli [7] it was over 128 µg/mL; in the series with Acinetobacter baumannii [8], over 128 µg/mL; with Streptococcus pyogenes it was 8 µg/mL (≈ 22.6 µM); against Escherichia coli [9], 8 µg/mL (≈ 22.6 µM); against Klebsiella pneumoniae [10], 8 µg/mL (≈ 22.6 µM).

Regarding `Clc1cncc(-c2nnc[nH]2)n1`, on DNA ligase [11], the negative-log Kd (pKd) was 4.42.

For the compound `Clc1cccc(-c2nc[nH]n2)n1`, the pIC50 on DNA ligase [12] is 4.77. The negative logarithm of the Kd (pKd) at DNA ligase [11] was 5.00.

`c1ccc(-c2nnc[nH]2)nc1`: the negative logarithm of the IC50 (pIC50) on DNA ligase [12] is 3.52.

Turning to `COc1cccc(-c2nnc[nH]2)n1`, the pIC50 on DNA ligase [12] was 3.89.

On to `Cc1cccc(-c2nnc[nH]2)n1`, for which the pIC50 at DNA ligase [12] is 3.85.

With `c1cc(-c2nnc[nH]2)nc(C2CCC2)c1`, the pIC50 at DNA ligase [12] was 4.28.

As to `CC(F)(F)c1cccc(-c2nnc[nH]2)n1`, at DNA ligase [12], the pIC50 was 4.68.

`FC(F)(F)c1cccc(-c2nc[nH]n2)n1`: the pIC50 on DNA ligase [12] is 4.80.

In turn, `FC(F)(F)c1cccc(-c2n[nH]c3cnccc23)n1` came in with a solubility in series [13] of 12 µg/mL (≈ 45.4 µM). The pIC50 on DNA ligase [12] is 6.66.

With `OCCNc1cc(-c2n[nH]c3cnccc23)nc(C(F)(F)F)c1`, the MIC in the series with Haemophilus influenzae [1] is 8 µg/mL (≈ 24.7 µM); against Pseudomonas aeruginosa [2] it was over 128 µg/mL; against Streptococcus pneumoniae it was 64 µg/mL (≈ 198 µM); in the series with Haemophilus influenzae [3], 128 µg/mL (≈ 396 µM); in the series with Klebsiella pneumoniae [4], over 128 µg/mL; with Staphylococcus aureus [5] it was 8 µg/mL (≈ 24.7 µM). The MIC against Pseudomonas aeruginosa [6] is over 128 µg/mL; in the series on Escherichia coli [7], over 128 µg/mL; against Acinetobacter baumannii [8], over 128 µg/mL; against Streptococcus pyogenes, 128 µg/mL (≈ 396 µM); against Escherichia coli [9], 128 µg/mL (≈ 396 µM); in the series with Klebsiella pneumoniae [10], over 128 µg/mL. Further, the concentration in solution in series [13] (solubility) was 113 µg/mL (≈ 350 µM). Besides, the pIC50 on DNA ligase [12] is 6.64. Besides, 16 µg/mL (≈ 49.5 µM) corresponded to half-maximal inhibition with L5178Y (IC50).

Consider `OCCNc1cc(C(F)(F)F)nc(-c2n[nH]c3cnccc23)n1`, for which the MIC in the series with Haemophilus influenzae [1] was determined as 1 µg/mL (≈ 3.08 µM); against Escherichia coli [14] it was 8 µg/mL (≈ 24.7 µM); with Acinetobacter baumannii [15], 32 µg/mL (≈ 98.7 µM); against Escherichia coli [16], 64 µg/mL (≈ 197 µM); against Pseudomonas aeruginosa [2], 32 µg/mL (≈ 98.7 µM); in the series on Staphylococcus aureus [17], 16 µg/mL (≈ 49.3 µM). The MIC was 64 µg/mL (≈ 197 µM) against Escherichia coli [18]; 8 µg/mL in the series with Staphylococcus aureus [19]; 2 µg/mL (≈ 6.17 µM) against Streptococcus pneumoniae; 16 µg/mL (≈ 49.3 µM) in the series with Haemophilus influenzae [3]; 8 µg/mL (≈ 24.7 µM) against Staphylococcus aureus [20]; 128 µg/mL in the series with Staphylococcus aureus [21]. The MIC against Klebsiella pneumoniae [4] was over 128 µg/mL; in the series on Staphylococcus aureus [5] it was 4 µg/mL (≈ 12.3 µM); in the series on Pseudomonas aeruginosa [6], over 128 µg/mL; against Escherichia coli [7], over 128 µg/mL; in the series on Acinetobacter baumannii [8], over 128 µg/mL; with Streptococcus pyogenes, 8 µg/mL (≈ 24.7 µM). For the same compound, the MIC in the series with Escherichia coli [22] was 64 µg/mL (≈ 197 µM); with Escherichia coli [9], 16 µg/mL (≈ 49.3 µM); in the series with Klebsiella pneumoniae [10] it was 32 µg/mL (≈ 98.7 µM). In addition, the pIC50 at DNA ligase [12] is 7.82; in [23], 7.01. The compound also yielded an IC50 in the series on L5178Y of over 36 µg/mL. The compound further gave a pKd at DNA ligase [11] of 7.60.

For the origin of these results see ChEMBL document CHEMBL3098046, “Fragment-based discovery of 6-azaindazoles as inhibitors of bacterial DNA ligase” (ACS Med Chem Lett, 2013).
